Source: ChEMBL document CHEMBL4321879, “Novel Class of Colony-Stimulating Factor 1 Receptor Kinase Inhibitors Based on an o-Aminopyridyl Alkynyl Scaffold as Potential Treatment for Inflammatory Disorders” (J Med Chem, 2020)

Key:
[1] = biological target: Fibroblast growth factor receptor 4 (Homo sapiens, UniProt P22455); assay: Inhibition of recombinant human N-terminal His6-tagged FGFR4 (442 to 755 residues) expressed in baculovirus infected Sf21 insect cells using poly (Glu, Tyr)4:1 as substrate measured after 1 hr by ELISA
Procedure, shortened: (§1)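 ELISA kinase assay: recombinant kinase added to wells precoated with poly(Glu,Tyr)4:1 and incubated with compound in reaction buffer containing 5 μM ATP, 37 °C for 1 h; wells then washed before antibody detection.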

[2] = biological target: Vascular endothelial growth factor receptor 3 (Homo sapiens) (UniProt P35916); assay: Inhibition of recombinant VEGFR3 (unknown origin) at 1000 nM using poly (Glu, Tyr)4:1 as substrate measured after 1 hr by ELISA relative to control
Chain of Vascular endothelial growth factor receptor 3 (Homo sapiens) (P35916 whole entry): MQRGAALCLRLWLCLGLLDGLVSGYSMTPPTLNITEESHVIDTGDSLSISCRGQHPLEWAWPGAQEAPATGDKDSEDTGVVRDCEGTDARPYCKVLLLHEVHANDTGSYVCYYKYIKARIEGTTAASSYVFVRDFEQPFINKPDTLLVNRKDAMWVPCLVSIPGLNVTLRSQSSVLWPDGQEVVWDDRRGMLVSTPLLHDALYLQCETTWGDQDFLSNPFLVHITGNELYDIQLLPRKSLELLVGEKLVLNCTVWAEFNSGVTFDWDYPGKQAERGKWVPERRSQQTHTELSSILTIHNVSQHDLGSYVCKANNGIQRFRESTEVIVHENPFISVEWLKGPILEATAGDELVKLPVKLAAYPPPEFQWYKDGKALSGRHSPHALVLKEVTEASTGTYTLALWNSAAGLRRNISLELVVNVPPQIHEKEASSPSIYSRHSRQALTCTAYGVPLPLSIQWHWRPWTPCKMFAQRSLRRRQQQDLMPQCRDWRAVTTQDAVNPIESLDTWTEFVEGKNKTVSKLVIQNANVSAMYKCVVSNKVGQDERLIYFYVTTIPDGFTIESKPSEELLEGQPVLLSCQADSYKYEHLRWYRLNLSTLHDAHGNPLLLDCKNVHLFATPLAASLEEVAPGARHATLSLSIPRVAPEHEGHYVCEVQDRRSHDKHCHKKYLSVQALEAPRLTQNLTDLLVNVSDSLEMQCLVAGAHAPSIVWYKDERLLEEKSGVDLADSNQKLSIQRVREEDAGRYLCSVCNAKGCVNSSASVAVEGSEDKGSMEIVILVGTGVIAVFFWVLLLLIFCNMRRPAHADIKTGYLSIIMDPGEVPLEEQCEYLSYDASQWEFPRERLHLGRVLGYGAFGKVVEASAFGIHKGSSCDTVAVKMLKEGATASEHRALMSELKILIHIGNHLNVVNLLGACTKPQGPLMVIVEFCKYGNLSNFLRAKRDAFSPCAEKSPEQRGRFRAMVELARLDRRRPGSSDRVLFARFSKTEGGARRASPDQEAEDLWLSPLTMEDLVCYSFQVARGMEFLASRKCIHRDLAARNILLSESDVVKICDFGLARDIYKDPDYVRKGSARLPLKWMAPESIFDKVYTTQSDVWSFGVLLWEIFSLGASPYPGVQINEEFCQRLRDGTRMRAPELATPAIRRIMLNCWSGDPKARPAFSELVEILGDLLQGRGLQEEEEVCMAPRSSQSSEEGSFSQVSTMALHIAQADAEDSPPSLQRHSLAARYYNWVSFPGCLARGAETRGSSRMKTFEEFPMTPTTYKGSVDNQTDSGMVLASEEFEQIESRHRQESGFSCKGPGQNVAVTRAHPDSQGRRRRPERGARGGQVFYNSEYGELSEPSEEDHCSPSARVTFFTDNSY
Procedure, shortened: (§2)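 Recombinant kinase was incubated with compound in reaction buffer containing 5 μM ATP, in wells precoated with poly(Glu,Tyr) 4:1, for 1 h at 37 °C. Phosphorylation was detected by ELISA.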

[3] = biological target: Proto-oncogene tyrosine-protein kinase Src (Homo sapiens) (UniProt P12931); assay: Inhibition of recombinant human full-length N-terminal His6-tagged Src expressed in Sf21 insect cells at 1000 nM using poly (Glu, Tyr)4:1 as substrate measured after 1 hr by ELISA relative to control; procedure, shortened: as §1
[4] = biological target: Tyrosine-protein kinase ABL1 (Homo sapiens) (UniProt P00519); assay: Inhibition of recombinant human N-terminal His6-tagged Abl (27 to end residues) expressed in baculovirus infected Sf21 insect cells at 1000 nM using poly (Glu, Tyr)4:1 as substrate measured after 1 hr by ELISA relative to control; procedure, shortened: as §2
Chain of Tyrosine-protein kinase ABL1 (Homo sapiens) (P00519 whole entry): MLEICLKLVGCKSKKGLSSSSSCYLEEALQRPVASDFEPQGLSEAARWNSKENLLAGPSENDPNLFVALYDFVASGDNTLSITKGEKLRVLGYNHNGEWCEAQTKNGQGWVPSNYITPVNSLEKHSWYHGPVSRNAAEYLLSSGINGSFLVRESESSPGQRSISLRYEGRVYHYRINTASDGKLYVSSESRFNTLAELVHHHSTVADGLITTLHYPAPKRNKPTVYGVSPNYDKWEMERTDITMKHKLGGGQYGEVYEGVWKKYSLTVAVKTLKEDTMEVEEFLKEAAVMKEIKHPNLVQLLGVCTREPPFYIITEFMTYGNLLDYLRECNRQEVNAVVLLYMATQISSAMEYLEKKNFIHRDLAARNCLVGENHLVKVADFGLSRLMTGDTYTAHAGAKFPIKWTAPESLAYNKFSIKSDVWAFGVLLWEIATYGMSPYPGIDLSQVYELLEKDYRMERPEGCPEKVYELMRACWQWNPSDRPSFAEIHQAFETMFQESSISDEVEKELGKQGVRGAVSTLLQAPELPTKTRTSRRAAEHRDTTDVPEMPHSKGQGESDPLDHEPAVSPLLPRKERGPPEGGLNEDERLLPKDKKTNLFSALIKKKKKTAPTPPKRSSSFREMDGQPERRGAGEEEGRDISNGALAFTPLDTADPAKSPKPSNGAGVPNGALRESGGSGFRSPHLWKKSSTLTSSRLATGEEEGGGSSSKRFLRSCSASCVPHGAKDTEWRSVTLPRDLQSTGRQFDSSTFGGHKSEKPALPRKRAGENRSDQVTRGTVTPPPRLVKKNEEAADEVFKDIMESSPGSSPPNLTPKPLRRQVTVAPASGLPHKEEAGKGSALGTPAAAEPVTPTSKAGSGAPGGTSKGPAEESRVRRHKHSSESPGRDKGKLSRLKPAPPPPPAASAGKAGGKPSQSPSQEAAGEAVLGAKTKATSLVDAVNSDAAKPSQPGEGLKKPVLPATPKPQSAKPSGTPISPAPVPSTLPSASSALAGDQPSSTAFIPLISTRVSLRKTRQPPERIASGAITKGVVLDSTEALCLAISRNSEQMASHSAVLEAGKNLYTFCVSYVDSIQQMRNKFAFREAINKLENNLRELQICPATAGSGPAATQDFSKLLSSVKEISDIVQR

[5] = biological target: Tyrosine-protein kinase BTK (Homo sapiens) (UniProt Q06187); assay: Inhibition of recombinant human full-length N-terminal His6-tagged BTK expressed in baculovirus infected Sf21 insect cells at 1000 nM using poly (Glu, Tyr)4:1 as substrate measured after 1 hr by ELISA relative to control; procedure, shortened: as §1
[6] = biological target: Focal adhesion kinase 1 (Homo sapiens) (UniProt Q05397); assay: Inhibition of recombinant human N-terminal His6-tagged FAK (411 to 686 residues) expressed in baculovirus infected Sf21 insect cells at 1000 nM using poly (Glu, Tyr)4:1 as substrate measured after 1 hr by ELISA relative to control; procedure, shortened: as §2
Chain of Focal adhesion kinase 1 (Homo sapiens) (Q05397 2-1052 limits assumed): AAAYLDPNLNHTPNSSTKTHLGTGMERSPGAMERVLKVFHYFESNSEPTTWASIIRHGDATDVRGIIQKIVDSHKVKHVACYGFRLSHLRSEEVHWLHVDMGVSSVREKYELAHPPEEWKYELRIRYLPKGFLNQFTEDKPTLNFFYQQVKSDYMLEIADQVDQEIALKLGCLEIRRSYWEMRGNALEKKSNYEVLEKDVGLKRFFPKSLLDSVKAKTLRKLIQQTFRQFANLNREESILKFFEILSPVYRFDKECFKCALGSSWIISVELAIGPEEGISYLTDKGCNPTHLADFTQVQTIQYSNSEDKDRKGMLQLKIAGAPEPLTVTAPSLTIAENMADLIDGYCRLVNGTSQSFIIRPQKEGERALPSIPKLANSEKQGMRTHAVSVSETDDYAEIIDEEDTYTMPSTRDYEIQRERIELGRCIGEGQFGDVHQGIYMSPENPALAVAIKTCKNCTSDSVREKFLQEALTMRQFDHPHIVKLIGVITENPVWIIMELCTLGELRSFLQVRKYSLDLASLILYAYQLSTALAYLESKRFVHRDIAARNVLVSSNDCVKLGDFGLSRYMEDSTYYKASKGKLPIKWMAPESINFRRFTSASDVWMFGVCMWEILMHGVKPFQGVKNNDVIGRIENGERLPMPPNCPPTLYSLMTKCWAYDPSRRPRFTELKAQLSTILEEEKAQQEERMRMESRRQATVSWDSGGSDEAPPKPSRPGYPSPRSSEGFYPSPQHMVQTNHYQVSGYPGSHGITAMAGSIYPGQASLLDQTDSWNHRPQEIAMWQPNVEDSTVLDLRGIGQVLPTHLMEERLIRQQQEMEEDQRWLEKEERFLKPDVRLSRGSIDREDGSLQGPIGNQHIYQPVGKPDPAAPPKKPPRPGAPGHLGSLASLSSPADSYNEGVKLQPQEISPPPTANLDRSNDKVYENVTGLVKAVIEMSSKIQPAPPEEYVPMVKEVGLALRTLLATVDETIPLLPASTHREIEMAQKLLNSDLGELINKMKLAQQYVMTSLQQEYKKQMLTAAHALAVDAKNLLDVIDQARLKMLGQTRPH

[7] = biological target: c-KIT (Homo sapiens, UniProt P10721); assay: Inhibition of recombinant human N-terminal GST-tagged c-KIT (544 to end residues) expressed in baculovirus infected Sf21 insect cells at 100 nM using poly (Glu, Tyr)4:1 as substrate measured after 1 hr by ELISA relative to control; details: probe poly (Glu, Tyr)4:1; procedure, shortened: as §2
[8] = biological target: Tyrosine-protein kinase ABL1 (Homo sapiens) (UniProt P00519); assay: Inhibition of recombinant human N-terminal His6-tagged Abl (27 to end residues) expressed in baculovirus infected Sf21 insect cells at 100 nM using poly (Glu, Tyr)4:1 as substrate measured after 1 hr by ELISA relative to control; procedure, shortened: as §2
[9] = biological target: Receptor tyrosine-protein kinase erbB-2 (Homo sapiens) (UniProt P04626); assay: Inhibition of recombinant Erbb2 (unknown origin) at 100 nM using poly (Glu, Tyr)4:1 as substrate measured after 1 hr by ELISA relative to control; procedure, shortened: as §2
[10] = biological target: Insulin receptor (Homo sapiens) (UniProt P06213); assay: Inhibition of recombinant human N-terminal His6-tagged IR (1005 to 1310 residues) expressed in baculovirus infected Sf21 insect cells at 100 nM using poly (Glu, Tyr)4:1 as substrate measured after 1 hr by ELISA relative to control; procedure, shortened: as §1
[11] = biological target: Fibroblast growth factor receptor 2 (Homo sapiens, UniProt P21802); assay: Inhibition of recombinant human N-terminal His6-tagged FGFR2 (456 to 770 residues) expressed in baculovirus infected Sf21 insect cells at 100 nM using poly (Glu, Tyr)4:1 as substrate measured after 1 hr by ELISA relative to control; procedure, shortened: as §2
[12] = biological target: Platelet-derived growth factor receptor beta (Homo sapiens) (UniProt P09619); assay: Inhibition of recombinant human N-terminal His6-tagged PDGFRbeta (557 to end residues) expressed in baculovirus infected Sf21 insect cells at 10 nM using poly (Glu, Tyr)4:1 as substrate measured after 1 hr by ELISA relative to control; procedure, shortened: as §1
Chain of Platelet-derived growth factor receptor beta (Homo sapiens) (P09619 whole entry): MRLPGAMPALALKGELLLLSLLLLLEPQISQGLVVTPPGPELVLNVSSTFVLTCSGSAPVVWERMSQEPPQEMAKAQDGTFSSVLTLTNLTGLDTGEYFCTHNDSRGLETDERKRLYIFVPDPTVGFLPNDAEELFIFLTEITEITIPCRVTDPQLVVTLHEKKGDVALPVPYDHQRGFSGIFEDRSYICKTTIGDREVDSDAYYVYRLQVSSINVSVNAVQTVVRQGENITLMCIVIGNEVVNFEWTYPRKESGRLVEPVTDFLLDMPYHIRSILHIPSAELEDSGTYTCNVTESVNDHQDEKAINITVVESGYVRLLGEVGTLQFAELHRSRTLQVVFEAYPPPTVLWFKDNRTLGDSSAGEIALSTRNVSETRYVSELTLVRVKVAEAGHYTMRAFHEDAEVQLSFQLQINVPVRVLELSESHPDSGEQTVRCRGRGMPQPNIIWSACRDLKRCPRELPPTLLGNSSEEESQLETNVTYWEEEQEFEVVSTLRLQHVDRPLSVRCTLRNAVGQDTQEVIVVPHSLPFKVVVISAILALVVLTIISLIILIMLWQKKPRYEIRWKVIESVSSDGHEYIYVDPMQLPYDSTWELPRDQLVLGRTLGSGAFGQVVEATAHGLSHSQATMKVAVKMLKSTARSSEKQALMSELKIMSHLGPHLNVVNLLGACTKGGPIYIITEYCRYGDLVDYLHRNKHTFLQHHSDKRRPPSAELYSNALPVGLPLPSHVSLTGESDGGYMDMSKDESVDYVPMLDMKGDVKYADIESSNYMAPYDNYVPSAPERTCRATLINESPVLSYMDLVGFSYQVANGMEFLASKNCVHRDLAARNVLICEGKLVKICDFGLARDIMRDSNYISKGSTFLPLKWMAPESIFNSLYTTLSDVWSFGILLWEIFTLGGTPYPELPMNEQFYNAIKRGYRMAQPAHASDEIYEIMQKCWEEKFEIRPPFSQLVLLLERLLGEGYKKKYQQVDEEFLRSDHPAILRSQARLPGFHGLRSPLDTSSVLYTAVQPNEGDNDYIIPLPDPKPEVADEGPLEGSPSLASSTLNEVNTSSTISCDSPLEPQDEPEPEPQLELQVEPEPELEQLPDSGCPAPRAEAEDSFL

[13] = biological target: Tyrosine-protein kinase ABL1 (Homo sapiens) (UniProt P00519); assay: Inhibition of recombinant human N-terminal His6-tagged Abl (27 to end residues) expressed in baculovirus infected Sf21 insect cells at 10 nM using poly (Glu, Tyr)4:1 as substrate measured after 1 hr by ELISA relative to control; procedure, shortened: as §2
[14] = biological target: Macrophage colony-stimulating factor 1 receptor (Mus musculus) (UniProt P09581); assay: Inhibition of CSF1R in CSF1-stimulated mouse RAW264.7 cells assessed as reduction in CSF1R phosphorylation preincubated for 6 hrs followed by CSF1 stimulation and measured after 20 mins by Western blot analysis; type: cell-based
Procedure, shortened: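 RAW264.7 cells were plated in six-well plates overnight, treated with compound for 6 h, then stimulated with CSF-1 100 ng/mL for 20 min. Lysates were normalized by BCA, run on 10% SDS-PAGE, and blotted with antibodies to phospho-CSF1R (Tyr723), CSF1R, phospho-Akt (Ser473), Akt and actin.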

[15] = Cytotoxicity against mouse RAW264.7 cells assessed as reduction in cell viability measured after 24 hrs by CCK8 assay; type: cell-based
Procedure, shortened: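 RAW264.7 cells were seeded in triplicate in DMEM and exposed to compound for 24 h. CCK-8 was added, incubated 1 h, and absorbance read at 450 nm with 570 nm reference. CC50 from log(inhibitor) versus normalized response nonlinear fit.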

[16] = AUC (0 to t) in Sprague-Dawley rat at 5 mg/kg, po administered via gavage by LC-MS/MS analysis; type: ADME, organism-based; details: in vivo
Procedure, shortened: (§3)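 Male SD rats (200 ± 20 g) were fasted 12 h with free access to water, n = 3 per group. One group received 2 mg/kg iv in DMSO/EtOH/PEG300/saline (5/5/40/50). The other received 5 mg/kg by oral gavage in DMSO/HPMC (5/95). Femoral-vein plasma was taken at 15–1440 min, methanol-precipitated with internal standard, and measured by LC–MS/MS. Noncompartmental analysis; AUC by trapezoidal method.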

[17] = MRT (infinity) in Sprague-Dawley rat at 5 mg/kg, po administered via gavage by LC-MS/MS analysis; type: ADME, organism-based; details: in vivo
Procedure, shortened: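 Male SD rats (200 ± 20 g), fasted 12 h, n = 3; oral gavage 5 mg/kg in DMSO/HPMC (5/95). Femoral vein blood at 15–1440 min; plasma precipitated with methanol plus internal standard, LC–MS/MS; noncompartmental analysis, Tmax observed directly, MRT = AUMC/AUC.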

[18] = Clearance in Sprague-Dawley rat at 2 mg/kg, iv administered […] by LC-MS/MS analysis; type: ADME, organism-based; details: in vivo; procedure, shortened: as §3

IC50 [1]: > 1 µM | inhibition [2]: 100% | inhibition [3]: 72.8% | inhibition [4]: 98.3% | inhibition [5]: 8% | inhibition [6]: 10.8% | inhibition at 1 h, 0.1 µM [7]: 100% | inhibition [8]: 82.1% | inhibition [9]: 8.8% | inhibition [10]: 2.1% | inhibition [11]: 16.2% | inhibition [12]: 14.7% | inhibition [13]: 0% | inhibition [14]: Dose-dependent effect | AUC(0-t) [16]: 634 ng·h/mL | MRT inf [17]: 5.42 h | clearance [18]: 46 mL/min/kg
Compound: Cc1ccc(C(=O)Nc2ccc(Cl)cc2)cc1C#Cc1cc(-c2cnn(C)c2)cnc1N
CC50 at 24 h [15]: 66 µM
